Source: ChEMBL document CHEMBL1275299, “Synthesis and anti-inflammatory activity of derivatives of coumarino-lignoid, cleomiscosin A and its methyl ether” (2010)

Assays:
Type in all cases: functional
[1] = Antiinflammatory activity in Swiss albino mouse macrophage assessed as inhibition of LPS-induced IL-6 production at 1 ug/ml treated 30 mins before LPS challenge measured after 24 hrs by ELISA
In short: (§1)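 Peritoneal macrophages from 8-week-old female Swiss albino mice, elicited by i.p. 1% peptone (1 mL) 3 days before harvest and collected by PBS (pH 7.4) lavage, were used at 2 × 10^6 live cells/mL. Cells were kept in RPMI 1640 with 10% heat-inactivated FCS and penicillin/streptomycin at 37 °C, 5% CO2. Adherent cells were kept after 2 h. Compounds were given in DMSO, with a DMSO vehicle control. LPS was 0.5 µg/mL. Cytokines were measured in supernatants by mouse sandwich ELISA kits. n = 4, Student t-test versus vehicle.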

[2] = Antiinflammatory activity in Swiss albino mouse macrophage assessed as inhibition of LPS-induced IL1-beta production at 1 ug/ml treated 30 mins before LPS challenge measured after 24 hrs by ELISA; in short: as §1
[3] = Antiinflammatory activity in Swiss albino mouse macrophage assessed as inhibition of LPS-induced TNFalpha production at 1 ug/ml treated 30 mins before LPS challenge measured after 24 hrs by ELISA; in short: as §1
[4] = Antiinflammatory activity in Swiss albino mouse macrophage assessed as inhibition of LPS-induced TNFalpha production at 10 ug/ml treated 30 mins before LPS challenge measured after 24 hrs by ELISA; in short: as §1
[5] = Antiinflammatory activity in Swiss albino mouse macrophage assessed as inhibition of LPS-induced IL1-beta production at 10 ug/ml treated 30 mins before LPS challenge measured after 24 hrs by ELISA; in short: as §1
[6] = Antiinflammatory activity in Swiss albino mouse macrophage assessed as inhibition of LPS-induced IL-6 production at 10 ug/ml treated 30 mins before LPS challenge measured after 24 hrs by ELISA; in short: as §1

Row | SMILES | inhibition at 1 µg/mL [1] | inhibition at 1 µg/mL [2] | inhibition at 1 µg/mL [3] | inhibition at 10 µg/mL [4] | inhibition at 10 µg/mL [5] | inhibition at 10 µg/mL [6]
1 | COc1cc([C@H]2Oc3c(OC)c([N+](=O)[O-])c4ccc(=O)oc4c3O[C@@H]2CO[N+](=O)[O-])c([N+](=O)[O-])cc1OC | 81.4% | 59.1% | 64.8% | 60.6% | 53.3% | 79%
2 | COc1cc([C@H]2Oc3c(OC)cc4ccc(=O)oc4c3O[C@@H]2COC(C)=O)ccc1O [DURANTIN A] | 81.9% | 109% | 73.3% | 76.2% | 74.8% | 78.3%
3 | COc1cc([C@H]2Oc3c(OC)c([N+](=O)[O-])c4ccc(=O)oc4c3O[C@@H]2CO)c([N+](=O)[O-])cc1OC | 86.4% | 72% | 76.6% | 78% | 70.2% | 80.2%
4 | COc1ccc([C@H]2Oc3c(OC)c(Cl)c4ccc(=O)oc4c3O[C@@H]2CO)cc1OC | 57.5% | 59.2% | 50.2% | 49.6% | 40.1% | 56.2%
5 | O=C(O)Cc1ccccc1Nc1c(Cl)cccc1Cl [DICLOFENAC SODIUM] | 51.1% | 38.5% | 46.5% | – | – | –
6 | COc1cc([C@H]2Oc3c(OC)c([N+](=O)[O-])c4ccc(=O)oc4c3O[C@@H]2COC(C)=O)ccc1OC(C)=O | 87.2% | 70.4% | 70.5% | 67.8% | 65.3% | 82%
7 | COc1ccc([C@H]2Oc3c(OC)c(Br)c4ccc(=O)oc4c3O[C@@H]2CO)cc1OC | 59.8% | 50.1% | 44.8% | 42% | 44.7% | 60%
8 | COc1cc([C@H]2Oc3c(OC)c(Br)c4ccc(=O)oc4c3O[C@@H]2COC(C)=O)ccc1O | 60.2% | 55.3% | 54.5% | 54.2% | 58.8% | 52.5%
